{"source": "ChEMBL document CHEMBL4765412", "about": "“(±)-trans-2-phenyl-2,3-dihydrobenzofurans as leishmanicidal agents: Synthesis, in vitro evaluation and SAR analysis” (Eur J Med Chem, 2020)", "key": {"[1]": {"system": "L6", "test": "Cytotoxicity against rat L6 cells assessed as reduction in cell viability incubated for 70 hrs by resazurin staining based inverted microscopic analysis", "conditions": "L6, 70 h", "in_short": "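Rat L-6 skeletal myoblast line; racemates tested unless stated.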"}, "[2]": {"test": "Selectivity index, ratio of IC50 for cytotoxicity against rat L6 cells to IC50 for antileishmanial activity against Leishmania donovani MHOM/ET/67/L82 amastigotes", "type": "toxicity, cell-based", "conditions": "read-out: Ratio IC50"}, "[3]": {"system": "Leishmania donovani", "test": "Antileishmanial activity against Leishmania donovani MHOM/ET/67/L82 amastigotes assessed as growth inhibition incubated for 70 hrs by resazurin based inverted microscopic analysis", "type": "functional, organism-based", "conditions": "Leishmania donovani, MHOM/ET/67/L82, 70 h", "in_short": "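Axenic L. donovani amastigotes (MHOM/ET/67/L82); racemates tested unless stated; miltefosine as positive control. Some values come from a separate run and were rescaled by that run's relative miltefosine IC50.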"}, "[4]": {"test": "Metabolic stability in mouse liver microsomes assessed as metabolite formation by glucuronidation at 100 umol/L incubated for 90 mins in presence of UDPGA by LC-MS analysis", "conditions": "1.5 h, 100 µM"}, "[5]": {"test": "Metabolic stability in mouse liver microsomes assessed as metabolite formation by ester hydrolysis at 100 umol/L incubated for 90 mins in absence of UDPGA by LC-MS analysis", "conditions": "1.5 h, 100 µM"}}, "data": [{"smiles": "C[C@H]1c2cc(/C=C/C(=O)O)ccc2O[C@@H]1c1ccc(O)cc1", "note": "(racemic)", "values": [{"measurement": "IC50", "setting": "[1]", "result": 73.9, "unit": "µM"}, {"measurement": "selectivity ratio", "setting": "[2]", "result": 13.1}, {"measurement": "IC50", "setting": "[3]", "result": 5.64, "unit": "µM"}]}, {"smiles": "COc1ccc([C@H]2Oc3ccc(/C=C/C(=O)OC(C)(C)C)cc3[C@@H]2CO)cc1OC", "note": "(racemic)", "values": [{"measurement": "IC50", "setting": "[1]", "result": 22.9, "unit": "µM"}, {"measurement": "selectivity ratio", "setting": "[2]", "result": 2.1}, {"measurement": "IC50", "setting": "[3]", "result": 10.7, "unit": "µM"}]}, {"smiles": "C[C@H]1c2cc(Br)ccc2O[C@@H]1c1ccc(O)cc1", "note": "(racemic)", "values": [{"measurement": "IC50", "setting": "[1]", "result": 56.6, "unit": "µM"}, {"measurement": "selectivity ratio", "setting": "[2]", "result": 1.7}, {"measurement": "IC50", "setting": "[3]", "result": 32.5, "unit": "µM"}]}, {"smiles": "CC(=O)Oc1ccc([C@H]2Oc3ccc(/C=C/C(=O)OC(C)(C)C)cc3[C@@H]2C(=O)OC(C)(C)C)cc1", "note": "(racemic)", "values": [{"measurement": "IC50", "setting": "[1]", "result": 11.8, "unit": "µM"}, {"measurement": "selectivity ratio", "setting": "[2]", "result": 5.7}, {"measurement": "IC50", "setting": "[3]", "result": 2.06, "unit": "µM"}]}, {"smiles": "CC(C)(C)OC(=O)/C=C/c1ccc2c(c1)[C@H](CO)[C@@H](c1ccc(O)cc1)O2", "note": "(racemic)", "values": [{"measurement": "IC50", "setting": "[1]", "result": 33.8, "unit": "µM"}, {"measurement": "selectivity ratio", "setting": "[2]", "result": 2}, {"measurement": "IC50", "setting": "[3]", "result": 17.1, "unit": "µM"}]}, {"smiles": "OC[C@H]1c2cc(-c3ccc(O)cc3)ccc2O[C@@H]1c1ccc(O)cc1", "note": "(racemic)", "values": [{"measurement": "IC50", "setting": "[1]", "result": 44.5, "unit": "µM"}, {"measurement": "selectivity ratio", "setting": "[2]", "result": 2.7}, {"measurement": "IC50", "setting": "[3]", "result": 16.5, "unit": "µM"}]}, {"smiles": "COc1cc([C@H]2Oc3ccccc3[C@@H]2C)cc(I)c1O", "note": "(racemic)", "values": [{"measurement": "IC50", "setting": "[1]", "result": 46.9, "unit": "µM"}, {"measurement": "selectivity ratio", "setting": "[2]", "result": 3.5}, {"measurement": "IC50", "setting": "[3]", "result": 13.4, "unit": "µM"}]}, {"smiles": "OC[C@H]1c2cc(Br)ccc2O[C@@H]1c1ccc(O)c(O)c1", "note": "(racemic)", "values": [{"measurement": "IC50", "setting": "[1]", "result": 3.93, "unit": "µM"}, {"measurement": "selectivity ratio", "setting": "[2]", "result": 0.2}, {"measurement": "IC50", "setting": "[3]", "result": 17.8, "unit": "µM"}]}, {"smiles": "CC(C)OC(=O)/C=C/c1cc(O)c2c(c1)[C@H](C(=O)OC(C)C)[C@@H](c1ccc(O)c(O)c1)O2", "note": "(racemic)", "values": [{"measurement": "IC50", "setting": "[1]", "result": 10.2, "unit": "µM"}, {"measurement": "Drug metabolism", "setting": "[4]", "result": "Metabolite_Detected"}, {"measurement": "selectivity ratio", "setting": "[2]", "result": 18.9}, {"measurement": "Drug metabolism", "setting": "[5]", "result": "Metabolite_Detected"}, {"measurement": "IC50", "setting": "[3]", "result": 0.54, "unit": "µM"}]}, {"smiles": "OC[C@H]1c2cc(-c3cccnc3F)ccc2O[C@@H]1c1ccc(O)cc1", "note": "(racemic)", "values": [{"measurement": "IC50", "setting": "[1]", "result": 52.4, "unit": "µM"}, {"measurement": "selectivity ratio", "setting": "[2]", "result": 2.8}, {"measurement": "IC50", "setting": "[3]", "result": 18.8, "unit": "µM"}]}, {"smiles": "COc1ccc([C@H]2Oc3ccc(/C=C/C(=O)OC(C)(C)C)cc3[C@@H]2C)cc1", "note": "(racemic)", "values": [{"measurement": "IC50", "setting": "[1]", "result": 40.1, "unit": "µM"}, {"measurement": "selectivity ratio", "setting": "[2]", "result": 10}, {"measurement": "IC50", "setting": "[3]", "result": 4.01, "unit": "µM"}]}, {"smiles": "Cc1ccc(-c2ccc3c(c2)[C@H](CO)[C@@H](c2ccc(O)cc2)O3)s1", "note": "(racemic)", "values": [{"measurement": "IC50", "setting": "[1]", "result": 15.8, "unit": "µM"}, {"measurement": "selectivity ratio", "setting": "[2]", "result": 1}, {"measurement": "IC50", "setting": "[3]", "result": 16.1, "unit": "µM"}]}, {"smiles": "COc1ccc([C@H]2Oc3ccc(/C=C/C(=O)OC(C)(C)C)cc3[C@@H]2CF)cc1OC", "note": "(racemic)", "values": [{"measurement": "IC50", "setting": "[1]", "result": 34, "unit": "µM"}, {"measurement": "selectivity ratio", "setting": "[2]", "result": 2.6}, {"measurement": "IC50", "setting": "[3]", "result": 13, "unit": "µM"}]}, {"smiles": "O=S(=O)(OC[C@H]1c2ccccc2O[C@@H]1c1ccc(OS(=O)(=O)c2ccccn2)cc1)c1ccccn1", "note": "(racemic)", "values": [{"measurement": "IC50", "setting": "[1]", "result": 189, "unit": "µM"}, {"measurement": "selectivity ratio", "setting": "[2]", "result": 29.9}, {"measurement": "IC50", "setting": "[3]", "result": 6.31, "unit": "µM"}]}, {"smiles": "O=Cc1ccc(-c2ccc3c(c2)[C@H](CO)[C@@H](c2ccc(O)cc2)O3)cc1", "note": "(racemic)", "values": [{"measurement": "IC50", "setting": "[1]", "result": 55.9, "unit": "µM"}, {"measurement": "selectivity ratio", "setting": "[2]", "result": 1.5}, {"measurement": "IC50", "setting": "[3]", "result": 37.7, "unit": "µM"}]}, {"smiles": "CC(C)(C)OC(=O)/C=C/c1ccc2c(c1)[C@H](C(=O)OC(C)(C)C)[C@@H](c1ccc(OC(C)(C)C)cc1)O2", "note": "(racemic)", "values": [{"measurement": "IC50", "setting": "[1]", "result": 202, "unit": "µM"}, {"measurement": "selectivity ratio", "setting": "[2]", "result": 15.5}, {"measurement": "IC50", "setting": "[3]", "result": 13.1, "unit": "µM"}]}, {"smiles": "C/C=C/c1cc(OC)c2c(c1)[C@H](C)[C@@H](c1ccc(O)c(OC)c1)O2", "note": "(racemic) [LICARIN A]", "values": [{"measurement": "IC50", "setting": "[1]", "result": 6.21, "unit": "µM"}, {"measurement": "selectivity ratio", "setting": "[2]", "result": 1}, {"measurement": "IC50", "setting": "[3]", "result": 6.45, "unit": "µM"}]}]}
